Assay [1] has as its system Mus musculus. Kind of assay: Antialzheimer activity in 5XFAD mouse assessed as average plaque volume in […] cortex at 75 ppm administered as rodent chow starting from 1.5 months and measured after 5 months by immunolabeling based confocal microscopic analysis (reference value: 789.31 to 1314.37 microm3). The format is functional. The note with it: route po, time 3.5 months, 2555 h. An outline of the steps: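 5xFAD mice fed PLX3397 at 75 ppm in AIN-76A chow from 1.5 to 5 months of age; retrosplenial and somatosensory cortex sections stained with Thio-S and immunolabeled for IBA1; confocal imaging, IBA1+ cells and plaques quantified per region; two-tailed independent t-test, n = 4–5 per group, mean ± SEM.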

Assay [2] addresses Serine/threonine-protein kinase Nek6 (Homo sapiens, UniProt Q9HC98). Kind of assay: Inhibition of NEK6 (unknown origin).
Assay [3] relates to Mus musculus. The experiment in a line: Antialzheimer activity in 5XFAD mouse assessed as iron reactivity by measuring hemosiderin intensity of prussian blue staining in […] cortex at 1200 ppm administered as rodent chow starting from 1.5 months and measured after 7 months by confocal microscopic analysis (reference value: 0.1 to 4.791 a.u.). In kind it is functional. The conditions noted are these: route po, time 5.5 months, 4015 h. The gist of the method:
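Wild-type or 5xFAD mice fed PLX5622 (1200 ppm) in AIN-76A chow from 1.5 months of age, examined in 4- and 7-month-old cohorts. Brain sections stained with a Prussian blue kit per kit instructions to detect iron deposits (microbleeds).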

Assay [4] deals with Mus musculus. Kind of assay: Antialzheimer activity in 5XFAD mouse assessed as ApoE immunoreactivity by measuring ApoE intensity of plaque core in thalamus at 1200 ppm administered as rodent chow starting from 1.5 months and measured after 7 months by immunolabeling based confocal microscopic analysis (reference value: 6.13 to 122.68 a.u.). The note with it: route po, time 5.5 months, 4015 h. The format is functional.

The target in another assay is AMPK alpha2/beta1/gamma1 (Homo sapiens, UniProt P54619+P54646+Q9Y478). The experiment in a line: Inhibition of AMPK_A2/B1/G1 (unknown origin). In kind it is protein-complex assay.
The target of assay [5] is Serine/threonine-protein kinase PLK2 (Homo sapiens, UniProt Q9NYY3). The experiment in a line: Inhibition of PLK2 (unknown origin).
Assay [6] in a line: Effect on Cx3cr1 gene expression in 5XFAD mouse thalamus at 1200 ppm administered as rodent chow starting from 1.5 months and measured after 7 months by RNA-Seq analysis (reference value: 15.006 to 17.756 RPKM). In kind it is functional. The note with it: route po, time 5.5 months, 4015 h.
For assay [7], the target named is Mitogen-activated protein kinase kinase kinase kinase 5 (Homo sapiens, UniProt Q9Y4K4). The experiment in a line: Inhibition of MAP4K5 (unknown origin).
Assay [8] can be described thus: Effect on Scn1b gene expression in wildtype mouse hippocampus assessed as percent change in Reads Per kilo base per Million mapped reads at 1200 ppm administered as rodent chow starting from 1.5 months and measured after 7 months by RNA-Seq analysis (reference value: 86.853 to […]). In kind it is functional. The conditions noted are these: route po, time 5.5 months, 4015 h.

Assay [9] is described as follows: Prevention of Nos1ap gene downregulation in 5XFAD mouse hippocampus assessed as percent change in Reads Per kilo base per Million mapped reads at 1200 ppm administered as rodent chow starting from 1.5 months and measured after 7 months by RNA-Seq analysis (reference value: 58.209 to 93.063 %). In kind it is functional. The conditions noted are these: route po, time 5.5 months, 4015 h.

Assay [10] is described as follows: Effect on Dusp5 gene expression in wildtype mouse hippocampus assessed as percent change in Reads Per kilo base per Million mapped reads at 1200 ppm administered as rodent chow starting from 1.5 months and measured after 7 months by RNA-Seq analysis (reference value: 75.632 to 114.605 %). In kind it is functional. The note with it: route po, time 5.5 months, 4015 h.

Assay [11] deals with Mus musculus. Kind of assay: Prevention of Tmem119 gene upregulation in 5XFAD mouse hippocampus at 1200 ppm administered as rodent chow starting from 1.5 months and measured after 7 months by Nanostring analysis. The format is functional, tissue-based. The note with it: route po, time 5.5 months.
Assay [12] is described as follows: Effect on Ctsd gene expression in 5XFAD mouse thalamus at 1200 ppm administered as rodent chow starting from 1.5 months and measured after 7 months by RNA-Seq analysis (reference value: 209.488 to 301.760 RPKM). The note with it: route po, time 5.5 months, 4015 h. In kind it is functional.
Assay [13] concerns Mus musculus. Kind of assay: Prevention of C1qa gene upregulation in 5XFAD mouse hippocampus at 1200 ppm administered as rodent chow starting from 1.5 months and measured after 7 months by Nanostring analysis. In kind it is functional, tissue-based. The note with it: route po, time 5.5 months.
A short description of assay [14]: Effect on Cst7 gene expression in wild type mouse hippocampus at 1200 ppm administered as rodent chow starting from 1.5 months and measured after 7 months by RNA-Seq analysis (reference value: 0.079 to 0.447 RPKM). In kind it is functional. The conditions noted are these: route po, time 5.5 months, 4015 h.
Assay [15] deals with Glycogen synthase kinase-3 alpha (Homo sapiens, UniProt P49840). Kind of assay: Inhibition of GSK3A (unknown origin).
Assay [16] has as its target Tyrosine-protein kinase JAK3 (Homo sapiens, UniProt P52333). Kind of assay: Inhibition of JAK3 (unknown origin).
Assay [17] addresses Serine/threonine-protein kinase Nek2 (Homo sapiens, UniProt P51955). The experiment in a line: Inhibition of NEK2 (unknown origin).
Assay [18] addresses Protein kinase C iota type (Homo sapiens, UniProt P41743). Kind of assay: Inhibition of PRKCI (unknown origin).
The target in assay [19] is Ribosomal protein S6 kinase beta-1 (Homo sapiens, UniProt P23443). The experiment in a line: Inhibition of RPS6KB1 (unknown origin).
Assay [20] can be described thus: Effect on Dync1i1 gene expression in wildtype mouse hippocampus assessed as percent change in Reads Per kilo base per Million mapped reads at 1200 ppm administered as rodent chow starting from 1.5 months and measured after 7 months by RNA-Seq analysis (reference value: 96.347 to 105.024 %). The format is functional. The conditions noted are these: route po, time 5.5 months, 4015 h.

The next assay has as its target Rhodopsin kinase GRK7 (Homo sapiens, UniProt Q8WTQ7). The experiment in a line: Inhibition of GRK7 (unknown origin).
For another assay, the target named is Ephrin type-B receptor 2 (Homo sapiens, UniProt P29323). The experiment in a line: Inhibition of EPHB2 (unknown origin).
Assay [21] has as its target Tyrosine-protein kinase receptor UFO (Homo sapiens, UniProt P30530). Kind of assay: Inhibition of AXL (unknown origin).
Assay [22] deals with Mus musculus. The experiment in a line: Antialzheimer activity in 5XFAD mouse assessed as amyloidbeta40 level in detergent soluble thalamus fraction measured per microgram protein at 1200 ppm administered as rodent chow starting from 1.5 months and measured after 7 months by ELISA (reference value: 0 to 0.047 pg). The conditions noted are these: route po, time 5.5 months, 4015 h. The format is functional. An outline of the steps:
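PLX5622 at 1200 ppm in chow given to 5xFAD mice from 1.5 months to 4 or 7 months of age; cortex and thalamus homogenized in TPER (detergent-soluble), pellets re-homogenized in 70% formic acid and spun 100,000 g, 1 h, 4 °C (insoluble); protein by Bradford/Lowry; Aβ species measured by Meso Scale electrochemiluminescence immunoassay, normalized to protein; n = 7–8 per group at 7 months.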

For assay [23], the target named is Receptor tyrosine-protein kinase erbB-4 (Homo sapiens, UniProt Q15303). The experiment in a line: Inhibition of ERBB4 (unknown origin).
The test system of assay [24] is Mus musculus. Kind of assay: Antialzheimer activity in 5XFAD mouse assessed as microglial elimination in cortex at 1200 ppm administered as rodent chow for 10 weeks by Thio-S staining based confocal microscopic analysis relative to control. The format is functional. The conditions noted are these: route po. The gist of the method: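 1.5-month-old 5xFAD mice fed 1200 ppm PLX5622 chow for 10 weeks; free-floating sections stained with Thio-S and immunolabeled for IBA1 (5% normal serum/0.2% Triton X-100 block, 60 min); confocal imaging of cortex and thalamus to assess remaining microglia.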

A short description of assay [25]: Effect on Hexb gene expression in wild type mouse hippocampus at 1200 ppm administered as rodent chow starting from 1.5 months and measured after 7 months by RNA-Seq analysis (reference value: 42.233 to 43.921 RPKM). In kind it is functional. The note with it: route po, time 5.5 months, 4015 h.

Molecules are shown by their SMILES. Activity calls are given as the source filed them. The calls are words filed in the database; no cut-off is given here.

Chain of Serine/threonine-protein kinase Nek6 (Q9HC98 whole entry): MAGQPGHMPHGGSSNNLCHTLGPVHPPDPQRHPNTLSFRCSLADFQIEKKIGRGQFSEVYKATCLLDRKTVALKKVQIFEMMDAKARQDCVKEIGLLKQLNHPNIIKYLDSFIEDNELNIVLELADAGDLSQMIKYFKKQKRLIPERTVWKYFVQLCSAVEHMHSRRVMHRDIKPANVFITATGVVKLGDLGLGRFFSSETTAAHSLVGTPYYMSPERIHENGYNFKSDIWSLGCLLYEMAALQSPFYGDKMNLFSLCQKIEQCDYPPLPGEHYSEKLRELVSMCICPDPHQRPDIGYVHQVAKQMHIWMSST
Chain of Serine/threonine-protein kinase Nek2 (P51955 whole entry): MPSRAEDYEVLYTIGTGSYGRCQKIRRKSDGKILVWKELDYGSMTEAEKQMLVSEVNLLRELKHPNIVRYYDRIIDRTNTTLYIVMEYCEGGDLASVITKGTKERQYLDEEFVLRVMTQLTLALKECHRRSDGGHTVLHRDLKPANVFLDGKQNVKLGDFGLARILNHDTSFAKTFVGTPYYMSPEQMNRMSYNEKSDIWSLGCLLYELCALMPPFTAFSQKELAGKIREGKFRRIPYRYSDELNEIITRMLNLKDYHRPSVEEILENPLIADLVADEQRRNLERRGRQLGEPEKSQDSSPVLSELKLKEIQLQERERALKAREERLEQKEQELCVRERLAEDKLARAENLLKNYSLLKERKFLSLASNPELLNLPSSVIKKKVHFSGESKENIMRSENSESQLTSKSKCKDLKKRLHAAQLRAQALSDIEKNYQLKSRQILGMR
Chain of Tyrosine-protein kinase JAK3 (P52333 whole entry): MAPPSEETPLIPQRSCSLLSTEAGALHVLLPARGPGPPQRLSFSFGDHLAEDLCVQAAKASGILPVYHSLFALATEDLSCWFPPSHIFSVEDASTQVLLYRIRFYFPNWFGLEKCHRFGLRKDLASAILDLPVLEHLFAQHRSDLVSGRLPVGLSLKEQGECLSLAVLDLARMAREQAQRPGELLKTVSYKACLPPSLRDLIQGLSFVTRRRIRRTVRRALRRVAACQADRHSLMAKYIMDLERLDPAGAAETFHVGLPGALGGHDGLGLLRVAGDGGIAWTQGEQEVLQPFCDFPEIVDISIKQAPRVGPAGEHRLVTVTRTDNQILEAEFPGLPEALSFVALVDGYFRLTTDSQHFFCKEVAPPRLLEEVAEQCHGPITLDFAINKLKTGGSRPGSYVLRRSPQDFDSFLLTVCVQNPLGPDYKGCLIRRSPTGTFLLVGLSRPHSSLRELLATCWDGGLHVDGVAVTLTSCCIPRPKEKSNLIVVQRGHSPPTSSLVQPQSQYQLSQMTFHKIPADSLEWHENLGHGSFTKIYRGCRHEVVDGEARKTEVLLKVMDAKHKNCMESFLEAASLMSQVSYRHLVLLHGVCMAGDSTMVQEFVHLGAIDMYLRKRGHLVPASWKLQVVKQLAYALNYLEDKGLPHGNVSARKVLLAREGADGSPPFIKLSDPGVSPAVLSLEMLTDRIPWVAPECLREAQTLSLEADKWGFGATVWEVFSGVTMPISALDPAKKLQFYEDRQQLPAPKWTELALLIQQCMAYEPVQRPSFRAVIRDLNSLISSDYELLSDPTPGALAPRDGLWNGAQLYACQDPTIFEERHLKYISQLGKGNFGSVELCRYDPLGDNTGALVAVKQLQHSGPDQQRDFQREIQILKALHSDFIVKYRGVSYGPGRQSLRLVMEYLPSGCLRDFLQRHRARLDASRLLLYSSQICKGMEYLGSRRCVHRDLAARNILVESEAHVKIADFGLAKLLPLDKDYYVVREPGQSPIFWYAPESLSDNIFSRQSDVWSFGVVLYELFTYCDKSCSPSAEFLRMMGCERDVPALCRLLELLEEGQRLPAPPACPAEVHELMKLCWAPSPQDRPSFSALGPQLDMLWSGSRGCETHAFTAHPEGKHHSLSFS
Chain of Serine/threonine-protein kinase PLK2 (Q9NYY3 whole entry): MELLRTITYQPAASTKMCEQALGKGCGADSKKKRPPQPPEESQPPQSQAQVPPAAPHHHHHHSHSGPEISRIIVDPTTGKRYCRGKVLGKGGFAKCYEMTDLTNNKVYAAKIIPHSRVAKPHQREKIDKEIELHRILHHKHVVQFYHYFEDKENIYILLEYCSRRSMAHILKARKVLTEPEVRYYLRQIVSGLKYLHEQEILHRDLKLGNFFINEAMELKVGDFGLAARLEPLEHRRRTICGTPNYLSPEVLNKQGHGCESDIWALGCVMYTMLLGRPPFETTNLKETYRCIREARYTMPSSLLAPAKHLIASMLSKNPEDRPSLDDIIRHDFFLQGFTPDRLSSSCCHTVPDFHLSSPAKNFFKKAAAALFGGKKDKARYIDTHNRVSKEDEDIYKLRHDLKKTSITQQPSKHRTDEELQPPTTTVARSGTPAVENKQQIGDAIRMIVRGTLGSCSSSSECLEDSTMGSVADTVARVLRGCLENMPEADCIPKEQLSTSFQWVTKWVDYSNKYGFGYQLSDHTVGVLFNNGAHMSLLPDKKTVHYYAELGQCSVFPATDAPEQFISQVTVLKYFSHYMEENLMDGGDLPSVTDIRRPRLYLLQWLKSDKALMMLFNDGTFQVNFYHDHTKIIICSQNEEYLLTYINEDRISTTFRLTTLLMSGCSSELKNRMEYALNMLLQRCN
Chain of Glycogen synthase kinase-3 alpha (P49840 whole entry): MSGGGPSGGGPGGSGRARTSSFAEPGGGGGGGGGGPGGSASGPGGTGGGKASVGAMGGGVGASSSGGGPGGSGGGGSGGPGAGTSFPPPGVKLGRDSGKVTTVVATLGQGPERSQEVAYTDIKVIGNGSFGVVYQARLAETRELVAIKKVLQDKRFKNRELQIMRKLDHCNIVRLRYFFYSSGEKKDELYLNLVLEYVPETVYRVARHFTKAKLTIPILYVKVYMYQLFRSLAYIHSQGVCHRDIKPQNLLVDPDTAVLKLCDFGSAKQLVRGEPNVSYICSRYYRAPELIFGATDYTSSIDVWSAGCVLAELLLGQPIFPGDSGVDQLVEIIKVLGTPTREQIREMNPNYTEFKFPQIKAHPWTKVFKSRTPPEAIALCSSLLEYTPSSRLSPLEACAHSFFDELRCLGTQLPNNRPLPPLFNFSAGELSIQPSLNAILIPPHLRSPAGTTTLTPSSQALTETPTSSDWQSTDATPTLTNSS
Chain of Ephrin type-B receptor 2 (P29323 whole entry): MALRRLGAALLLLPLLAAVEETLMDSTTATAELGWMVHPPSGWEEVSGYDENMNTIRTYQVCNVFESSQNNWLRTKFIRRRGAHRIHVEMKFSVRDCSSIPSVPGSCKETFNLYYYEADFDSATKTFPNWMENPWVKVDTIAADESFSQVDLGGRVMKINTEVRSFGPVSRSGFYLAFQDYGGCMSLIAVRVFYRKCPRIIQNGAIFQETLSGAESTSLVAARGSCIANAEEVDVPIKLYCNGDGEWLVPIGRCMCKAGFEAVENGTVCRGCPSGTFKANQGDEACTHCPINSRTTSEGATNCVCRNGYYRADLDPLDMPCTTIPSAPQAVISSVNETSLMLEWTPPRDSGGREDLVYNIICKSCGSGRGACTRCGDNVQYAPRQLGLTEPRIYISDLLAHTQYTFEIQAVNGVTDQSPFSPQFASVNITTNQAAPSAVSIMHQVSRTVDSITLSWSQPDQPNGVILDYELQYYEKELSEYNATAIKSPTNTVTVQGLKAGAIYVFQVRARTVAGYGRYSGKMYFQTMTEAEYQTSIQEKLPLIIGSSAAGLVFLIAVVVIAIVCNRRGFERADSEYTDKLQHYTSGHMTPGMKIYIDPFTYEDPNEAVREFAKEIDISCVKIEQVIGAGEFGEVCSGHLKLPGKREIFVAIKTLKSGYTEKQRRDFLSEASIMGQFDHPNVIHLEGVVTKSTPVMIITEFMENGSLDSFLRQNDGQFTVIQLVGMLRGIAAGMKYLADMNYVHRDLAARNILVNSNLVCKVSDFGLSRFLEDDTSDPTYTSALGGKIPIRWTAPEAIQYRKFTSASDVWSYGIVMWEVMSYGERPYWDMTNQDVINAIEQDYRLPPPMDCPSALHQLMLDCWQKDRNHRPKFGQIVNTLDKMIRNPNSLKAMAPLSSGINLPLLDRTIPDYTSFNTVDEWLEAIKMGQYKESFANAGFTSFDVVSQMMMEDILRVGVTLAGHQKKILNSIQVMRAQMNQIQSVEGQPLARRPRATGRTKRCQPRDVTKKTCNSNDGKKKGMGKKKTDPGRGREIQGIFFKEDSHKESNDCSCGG
Chain of Protein kinase C iota type (P41743 whole entry): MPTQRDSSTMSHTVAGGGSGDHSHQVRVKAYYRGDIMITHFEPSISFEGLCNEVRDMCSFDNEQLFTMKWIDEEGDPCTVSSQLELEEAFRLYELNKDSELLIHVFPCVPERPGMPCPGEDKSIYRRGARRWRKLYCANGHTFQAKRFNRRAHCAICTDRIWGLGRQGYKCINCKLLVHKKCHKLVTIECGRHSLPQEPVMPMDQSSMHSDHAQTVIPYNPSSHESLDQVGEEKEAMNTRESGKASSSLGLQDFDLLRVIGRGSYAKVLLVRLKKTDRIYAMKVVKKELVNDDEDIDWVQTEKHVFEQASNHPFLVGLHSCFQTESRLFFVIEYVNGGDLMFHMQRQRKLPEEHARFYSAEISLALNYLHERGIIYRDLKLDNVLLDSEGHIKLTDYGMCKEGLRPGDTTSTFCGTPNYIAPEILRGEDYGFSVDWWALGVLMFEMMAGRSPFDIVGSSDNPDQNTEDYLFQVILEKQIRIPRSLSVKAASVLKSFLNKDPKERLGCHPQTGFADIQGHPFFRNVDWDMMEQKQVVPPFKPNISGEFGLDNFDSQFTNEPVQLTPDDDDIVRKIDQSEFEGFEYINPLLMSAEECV

In the case of `FC(F)(F)c1ccc(CNc2ccc(Cc3c[nH]c4ncc(Cl)cc34)cn2)cn1` [PEXIDARTINIB], the Activity in the assay with Mus musculus [1] amounted to 688.11 um3.
In the case of `COc1ncc(F)cc1CNc1ccc(Cc2c[nH]c3ncc(C)cc23)c(F)n1` [PLX-5622], the IC50 (in assay [2]; at AMPK alpha2/beta1/gamma1; in assay [5]; in assay [7]; in assay [15]; in assay [16]) was > 1000 nM each time. Further, the IC50 (in assay [17]; in [18]; in assay [19]; on Rhodopsin kinase GRK7; at Ephrin type-B receptor 2; in [21]) was > 1000 nM throughout. In addition, the IC50 in [23] was > 1000 nM. The Flu intensity in the assay on Mus musculus [3] was determined as 2.499 a.u; with Mus musculus [4], 0.77 a.u. Also, the Activity is recorded as 0.179 RPKM in [6]; 83.818% in [8]; 82.746% in [9]; 94.671% in assay [10]; 111.226 RPKM in assay [12]; 0 RPKM in assay [14]. For the same compound, the Activity in [20] is 81.186%; in the assay with Mus musculus [22], 0 pg; in the assay with Mus musculus [24], >99%; in [25], 10.009 RPKM. For the same compound, the result with Mus musculus [11] and in the assay with Mus musculus [13] was Active.

(Values after ChEMBL document CHEMBL5649170, “Sustained microglial depletion with CSF1R inhibitor impairs parenchymal plaque development in an Alzheimer's disease model” (Nat Commun, 2019).)
